Measurements pooled from the literature.
Protocols differ between the studies behind these lines.
Target: Calcium/calmodulin-dependent protein kinase type II subunit alpha (CAMK2A, Homo sapiens, UniProt Q9UQM7)

SMILES | assay | conditions | remaining binding [%]
O=c1nc(-c2ccccn2)sc2ccccc12 | cell-free assay, competition with immobilised ligand | 1 µM | 100
CN(C)c1nccc(-c2cnn3ncccc23)n1 | binding | 1 µM | 62
C=CC(=O)N1CCC(C(=O)NCC(=O)N2CCN(c3nc(-c4cnc(N)nc4C(F)F)nc(N4CCOCC4)n3)CC2)CC1 | binding, competition with immobilised ligand | 1 µM | 96
COc1cnc(Nc2cccc(S(N)(=O)=O)c2)nc1N1CCN(c2ccccc2)C(=O)C1 | binding, competition with immobilised ligand | 1 µM | 100
C[C@H]1CCN(c2nccc(-c3cnn4ncccc34)n2)C1 | binding | 1 µM | 91
CC(=O)C1=C(C)N(c2cccc(C(F)(F)F)c2)C(=O)N[C@@H]1c1ccc(C#N)nc1 | cell-free assay, competition with immobilised ligand | 1 µM | 92.5
O=C(Nc1c[nH]nc1C(=O)NC1CCNCC1)c1cc(F)cc(F)c1 | binding, competition with immobilised ligand | 1 µM | 100
c1cncc(-c2cccc(Nc3nccc(NC4CCCCC4)n3)c2)c1 | binding, competition with immobilised ligand | 10 µM | 84
O=C(NCCCN1CCOCC1)c1ccc(Nc2nccc(-c3cc4ccccc4s3)n2)cc1 | binding, competition with immobilised ligand | 1 µM | 68
CN(C(=O)c1ccccc1)c1cc(N(C)c2ccc3c(c2)CCc2ccc(C(=O)NCCN4CCOCC4)cc2C3=O)ccc1F | cell-free assay, competition with immobilised ligand | 1 µM | 86
CCN1CCN(Cc2ccc(C(=O)Nc3ccc(C)c(Oc4ccc5c(c4)CC(=O)N5)c3)cc2C(F)(F)F)CC1 | binding, competition with immobilised ligand | 1 µM | 100
CN(C)c1ncc(F)c(-c2cnn3ncccc23)n1 | binding | 1 µM | 63
Cn1nc(C(=O)NCc2ccc(C(=O)O)cc2)cc1-c1ccc2[nH]ccc2c1 | cell-free assay, competition with immobilised ligand | 0.1 µM | 79
CC1CCCN1c1nccc(-c2cnn3ncccc23)n1 (stereo not shown) | binding | 1 µM | 90
NS(=O)(=O)c1cc(NC(=O)Cc2ccccc2)ccc1Oc1cccc(Cl)c1 | cell-free assay, competition with immobilised ligand | 1 µM | 96
O=C(c1ccc(Nc2nccc(-c3cc4ccccc4s3)n2)cc1)N1CCC(N2CCCC2)CC1 | binding, competition with immobilised ligand | 1 µM | 95
O=C(Nc1cnc(Oc2ccc(F)cc2)nc1)N1CCc2ncccc2[C@@H]1c1ccc(F)cc1 | cell-free assay, competition with immobilised ligand | 1 µM | 92
FC(F)(F)Oc1cccc(-c2cnc3ccc(-c4ccncc4)nn23)c1 | cell-free assay, competition with immobilised ligand | 5 µM | 14
N[C@@H]1CCN(c2nccc(-c3cnn4ncccc34)n2)C1 | binding | 1 µM | 100
O=C(c1ccc(Nc2ncc(Cl)c(-c3cc4ccccc4s3)n2)cc1)N1CCC(N2CCCC2)CC1 | binding, competition with immobilised ligand | 1 µM | 75
FC(F)(F)c1ccc2c(c1)nc(-c1cccnc1)n2C1CC1 | cell-free assay, competition with immobilised ligand | 1 µM | 88
F[C@@H]1CCN(c2nccc(-c3cnn4ncccc34)n2)C1 | binding | 1 µM | 100
